Measured values as given in ChEMBL document CHEMBL1134691, “3-Phenyl-5-acyloxymethyl-2H,5H-furan-2-ones: synthesis and biological activity of a novel group of potential antifungal drugs” (2001).
Converted amounts (≈) assume the structure as drawn.

Legend:
[1] = system: Candida tropicalis; experiment: Inhibition of Candida tropicalis 156 growth for 24 hours in vitro.; type: functional; conditions: Candida tropicalis, 24 h; read-out: MIC
Method in brief: (§1)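 NCCLS M27-A broth microdilution in RPMI 1640 with L-glutamine and 0.165 M MOPS, pH 7.0. Isolates kept on Sabouraud dextrose agar. Inoculum 5 × 10^3 cfu/mL final. Compounds were diluted in DMSO (≤2% final) and tested in 2-fold dilutions of 1000–0.24 µmol/L. Incubation at 35 °C, OD540 read at 24 and 48 h. MIC = 80% growth inhibition versus control; assays run twice in duplicate.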

[2] = Inhibition of Trichophyton mentagrophytes 445 growth for 120 hours in vitro.; type: functional, Arthroderma benhamiae; conditions: Trichophyton benhamiae, 120 h; read-out: MIC
Method in brief: (§2)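 Dermatophyte grown in MOPS-buffered (0.165 M, pH 7.0) RPMI 1640 containing L-glutamine, in an M27-A microdilution format. Inoculum 5 × 10^3 cfu/mL final. Compounds from DMSO stocks (≤2% final), 2-fold dilutions 1000–0.24 µmol/L. Incubated at 35 °C, growth judged visually at 72 and 120 h. MIC endpoint is 80% inhibition relative to control; measured twice in duplicate.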

[3] = system: Candida parapsilosis; experiment: Inhibition of Candida parapsilosis ATCC 22019 growth for 24 hours in vitro.; type: functional; conditions: Lodderomyces parapsilosis, ATCC 22019, 24 h; read-out: MIC; method in brief: as §1
[4] = system: Pichia kudriavzevii; experiment: Inhibition of Candida krusei E28 growth for 48 hours in vitro.; type: functional; conditions: Pichia kudriavzevii, 48 h; read-out: MIC; method in brief: as §1
[5] = Inhibition of Trichophyton mentagrophytes 445 growth for 72 hours in vitro.; type: functional, Arthroderma benhamiae; conditions: Trichophyton benhamiae, 72 h; read-out: MIC; method in brief: as §2
[6] = system: Pichia kudriavzevii; experiment: Inhibition of Candida krusei ATCC 6258 growth for 24 hours in vitro.; type: functional; conditions: Pichia kudriavzevii, ATCC 6258, 24 h; read-out: MIC; method in brief: as §1
[7] = system: Candida albicans; experiment: Inhibition of Candida albicans ATCC 44859 growth for 24 hours in vitro.; type: functional; conditions: Candida albicans, ATCC 44859, 24 h; read-out: MIC; method in brief: as §1
[8] = system: Trichosporon beigelii; experiment: Inhibition of Trichosporon beigelli 1188 for 48 hours in vitro.; type: functional; conditions: Trichosporon beigelii, 48 h; read-out: MIC
Method in brief: (§3)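 Microdilution following NCCLS M27-A. Medium: RPMI 1640 with L-glutamine, 0.165 M MOPS, pH 7.0. Final inoculum 5 × 10^3 cfu/mL. Compounds dissolved in DMSO, final ≤2%, serially halved from 1000 to 0.24 µmol/L. Incubated at 35 °C and read at 24 and 48 h. MIC defined as 80% inhibition of control growth; run twice in duplicate.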

[9] = system: Pichia kudriavzevii; experiment: Inhibition of Candida krusei ATCC 6258 growth for 48 hours in vitro.; type: functional; conditions: Pichia kudriavzevii, ATCC 6258, 48 h; read-out: MIC; method in brief: as §1
[10] = system: Aspergillus fumigatus; experiment: Inhibition of Aspergillus fumigatus 231 growth for 24 hours in vitro.; type: functional; conditions: Aspergillus fumigatus, 24 h; read-out: MIC
Method in brief: (§4)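 Filamentous isolates tested by microdilution per NCCLS M27-A in RPMI 1640 plus L-glutamine, buffered with 0.165 M MOPS to pH 7.0. Final inoculum 5 × 10^3 cfu/mL. Compounds in DMSO (final ≤2%), 2-fold series over 1000–0.24 µmol/L. Plates held at 35 °C and read visually after 24 and 48 h. MIC taken as 80% inhibition of control growth; determined twice in duplicate.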

[11] = system: Aspergillus fumigatus; experiment: Inhibition of Aspergillus fumigatus 231 growth for 48 hours in vitro.; type: functional; conditions: Aspergillus fumigatus, 48 h; read-out: MIC; method in brief: as §4
[12] = system: Clavispora lusitaniae; experiment: Inhibition of Candida lusitaniae 2446/I growth for 24 hours in vitro.; type: functional; conditions: Clavispora lusitaniae, 24 h; read-out: MIC; method in brief: as §1
[13] = system: Candida tropicalis; experiment: Inhibition of Candida tropicalis 156 growth for 48 hours in vitro.; type: functional; conditions: Candida tropicalis, 48 h; read-out: MIC; method in brief: as §1
[14] = system: Trichosporon beigelii; experiment: Inhibition of Trichosporon beigelli 1188 for 24 hours in vitro.; type: functional; conditions: Trichosporon beigelii, 24 h; read-out: MIC; method in brief: as §3
[15] = system: Nakaseomyces glabratus; experiment: Inhibition of Candida glabrata 20/I growth for 48 hours in vitro.; type: functional; conditions: Nakaseomyces glabratus, 48 h; read-out: MIC; method in brief: as §1
[16] = system: Lichtheimia corymbifera; experiment: In vitro inhibition of Absidia corymbifera 272 growth for 24 hours.; type: functional; conditions: Lichtheimia corymbifera, 24 h; read-out: MIC; method in brief: as §4
[17] = system: Lichtheimia corymbifera; experiment: In vitro inhibition of Absidia corymbifera 272 growth for 48 hours.; type: functional; conditions: Lichtheimia corymbifera, 48 h; read-out: MIC; method in brief: as §4
[18] = system: Candida albicans; experiment: Inhibition of Candida albicans ATCC 90028 for 48 hours in vitro.; type: functional; conditions: Candida albicans, ATCC 90028, 48 h; read-out: MIC; method in brief: as §1
[19] = system: Candida albicans; experiment: Inhibition of Candida albicans ATCC 90028 for 24 hours in vitro.; type: functional; conditions: Candida albicans, ATCC 90028, 24 h; read-out: MIC; method in brief: as §1
[20] = system: Candida parapsilosis; experiment: Inhibition of Candida parapsilosis ATCC 22019 growth for 48 hours in vitro.; type: functional; conditions: Lodderomyces parapsilosis, ATCC 22019, 48 h; read-out: MIC; method in brief: as §1
[21] = system: Clavispora lusitaniae; experiment: Inhibition of Candida lusitaniae 2446/I growth for 48 hours in vitro.; type: functional; conditions: Clavispora lusitaniae, 48 h; read-out: MIC; method in brief: as §1
[22] = system: Candida albicans; experiment: Inhibition of Candida albicans ATCC 44859 growth for 48 hours in vitro.; type: functional; conditions: Candida albicans, ATCC 44859, 48 h; read-out: MIC; method in brief: as §1
[23] = system: Pichia kudriavzevii; experiment: Inhibition of Candida krusei E28 growth for 24 hours in vitro.; type: functional; conditions: Pichia kudriavzevii, 24 h; read-out: MIC; method in brief: as §1
[24] = system: Nakaseomyces glabratus; experiment: Inhibition of Candida glabrata 20/I growth for 24 hours in vitro.; type: functional; conditions: Nakaseomyces glabratus, 24 h; read-out: MIC; method in brief: as §1

| MIC [1] [µM] | MIC [2] [µM] | MIC [3] [µM] | MIC [4] [µM] | MIC [5] [µM] | MIC [6] [µM] | MIC [7] [µM] | MIC [8] [µM] | MIC [9] [µM] | MIC [10] [µM] | MIC [11] [µM] | MIC [12] [µM] | MIC [13] [µM] | MIC [14] [µM] | MIC [15] [µM] | MIC [16] [µM] | MIC [17] [µM] | MIC [18] [µM] | MIC [19] [µM] | MIC [20] [µM] | SMILES | also measured |
| --- | --- | --- | --- | --- | --- | --- | --- | --- | --- | --- | --- | --- | --- | --- | --- | --- | --- | --- | --- | --- | --- |
| 500 (≈ 112 µg/mL) | 15.6 (≈ 3.51 µg/mL) | 500 (≈ 112 µg/mL) | > 1000 | 15.6 (≈ 3.51 µg/mL) | 1000 (≈ 225 µg/mL) | 31.2 (≈ 7.02 µg/mL) | 1000 (≈ 225 µg/mL) | > 1000 | 31.2 (≈ 7.02 µg/mL) | 125 (≈ 28.1 µg/mL) | 250 (≈ 56.2 µg/mL) | > 1000 | 250 (≈ 56.2 µg/mL) | 62.5 (≈ 14 µg/mL) | 125 (≈ 28.1 µg/mL) | 500 (≈ 112 µg/mL) | 250 (≈ 56.2 µg/mL) | 250 (≈ 56.2 µg/mL) | 1000 (≈ 225 µg/mL) | O=C1OC(CO)C=C1c1cccc(Cl)c1 (configuration not stated) | MIC [21]: 1000 µM (≈ 225 µg/mL); MIC [22]: 62.5 µM (≈ 14 µg/mL); MIC [23]: 1000 µM (≈ 225 µg/mL); MIC [24]: 62.5 µM (≈ 14 µg/mL) |
| 7.81 (≈ 2.41 µg/mL) | 1.95 (≈ 0.602 µg/mL) | 7.81 (≈ 2.41 µg/mL) | 15.6 (≈ 4.83 µg/mL) | 1.95 (≈ 0.602 µg/mL) | 7.81 (≈ 2.41 µg/mL) | < 0.98 | 15.6 (≈ 4.83 µg/mL) | 7.81 (≈ 2.41 µg/mL) | < 0.98 | 3.91 (≈ 1.21 µg/mL) | 3.91 (≈ 1.21 µg/mL) | 15.6 (≈ 4.83 µg/mL) | 3.91 (≈ 1.21 µg/mL) | < 0.98 | 7.81 (≈ 2.41 µg/mL) | 15.6 (≈ 4.83 µg/mL) | 7.81 (≈ 2.41 µg/mL) | 3.91 (≈ 1.21 µg/mL) | 15.6 (≈ 4.83 µg/mL) | CC(C)(C)C(=O)OCC1C=C(c2cccc(Cl)c2)C(=O)O1 (configuration not stated) | MIC [21]: 7.81 µM (≈ 2.41 µg/mL); MIC [22]: 3.91 µM (≈ 1.21 µg/mL); MIC [23]: 7.81 µM (≈ 2.41 µg/mL); MIC [24]: < 0.98 µM |
| 1.95 (≈ 0.775 µg/mL) | 0.98 (≈ 0.39 µg/mL) | 1.95 (≈ 0.775 µg/mL) | 7.81 (≈ 3.11 µg/mL) | 0.98 (≈ 0.39 µg/mL) | 3.91 (≈ 1.55 µg/mL) | 0.12 (≈ 0.0477 µg/mL) | 7.81 (≈ 3.11 µg/mL) | 7.81 (≈ 3.11 µg/mL) | 0.98 (≈ 0.39 µg/mL) | 3.91 (≈ 1.55 µg/mL) | 1.95 (≈ 0.775 µg/mL) | 3.91 (≈ 1.55 µg/mL) | 1.95 (≈ 0.775 µg/mL) | 0.98 (≈ 0.39 µg/mL) | 15.6 (≈ 6.22 µg/mL) | 31.2 (≈ 12.4 µg/mL) | 3.91 (≈ 1.55 µg/mL) | 1.95 (≈ 0.775 µg/mL) | 3.91 (≈ 1.55 µg/mL) | O=C1OC(COC(=O)c2ccc(Cl)cc2)C=C1c1ccc(Cl)c(Cl)c1 (configuration not stated) | MIC [21]: 3.91 µM (≈ 1.55 µg/mL); MIC [22]: 1.95 µM (≈ 0.775 µg/mL); MIC [23]: 3.91 µM (≈ 1.55 µg/mL); MIC [24]: 0.98 µM (≈ 0.39 µg/mL) |
